Experiments:
Format in all cases: functional
[1] = tested on: RXF 393; assay: Antitumor activity against human RXF393 cells
Summary of the method: (§1)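 Run by the NCI in its in vitro disease-oriented screen of about 60 human tumour cell lines. For each line it reports pGI50 (50% net growth inhibition), pTGI (total growth inhibition) and pLC50 (50% net cell death), each as –log molar concentration. Where an effect was not reached within the tested range, the highest tested concentration was used.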

[2] = tested on: Hs-578T; assay: Antitumor activity against human HS578T cells; summary of the method: as §1
[3] = tested on: CCRF-CEM; assay: Growth inhibition of human CEM cells after 72 hrs by MTT assay
Summary of the method: (§2)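 Growth inhibition by MTT after 72 h incubation. Resistant sublines: LoVoDoxo and MCF-7 MDR were kept in 0.1 µg/mL doxorubicin; CEMVbl-100 was selected against vinblastine. GI50 given as mean ± SEM of three independent experiments. Resistance index is resistant-line GI50 over parental GI50.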

[4] = tested on: NCI-H226; assay: Antitumor activity against human NCI-H226 cells; summary of the method: as §1
[5] = tested on: TK-10; assay: Antitumor activity against human TK10 cells
Summary of the method: (§3)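 NCI 60-cell-line screen. Parameters were GI50 (50% net growth inhibition), TGI and LC50, each reported as –log molar concentration. Where an effect was not reached within the tested range, the highest tested concentration was used in the calculation.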

[6] = tested on: MCF7; assay: Resistance index, Ratio of GI50 for human multidrug-resistant MCF7 cells to GI50 for human MCF7 cells; summary of the method: as §2
[7] = tested on: HCC 2998; assay: Antitumor activity against human HCC2998 cells; summary of the method: as §1
[8] = Antitumor activity against human NCI-H322 cells; summary of the method: as §1
[9] = tested on: SF-295; assay: Antitumor activity against human SF295 cells; summary of the method: as §1
[10] = tested on: NCI/ADR-RES; assay: Antitumor activity against human NCI/ADR-RES cells; summary of the method: as §1
[11] = tested on: CCRF-CEM; assay: Growth inhibition of human vinblastine-resistant CEM cells after 72 hrs by MTT assay; summary of the method: as §2
[12] = tested on: UACC-257; assay: Antitumor activity against human UACC257 cells; summary of the method: as §3
[13] = tested on: BT-549; assay: Antitumor activity against human BT549 cells; summary of the method: as §1
[14] = tested on: UACC-62; assay: Antitumor activity against human UACC62 cells; summary of the method: as §3
[15] = tested on: SW-620; assay: Antitumor activity against human SW620 cells; summary of the method: as §3
[16] = tested on: SNB-19; assay: Antitumor activity against human SNB19 cells; summary of the method: as §1
[17] = tested on: SN12C; assay: Antitumor activity against human SN12C cells; summary of the method: as §1
[18] = tested on: 786-0; assay: Antitumor activity against human 786-0 cells; summary of the method: as §1
[19] = tested on: IGROV-1; assay: Antitumor activity against human IGROV1 cells; summary of the method: as §1
[20] = tested on: SK-OV-3; assay: Antitumor activity against human SKOV3 cells; summary of the method: as §1
[21] = read-out: Log LC50 (the source's name) (converted)

COc1ccc2c(c1)[nH]c(=O)c1c3ccccc3cn21
GI50 [1]: 20.4 nM
CC50 [1, 21]: > 100000 nM
TGI ([1]; read-out: pTGI (converted)): 3160 nM
GI50 [2]: 51.3 nM
CC50 [2, 21]: > 100000 nM
TGI ([2]; read-out: pTGI (converted)): 2690 nM
GI50 [3]: 20 nM
GI50 [4]: 45.7 nM
LC50 (50% net cell kill) [4]: > 100000 nM
TGI ([4]; read-out: pTGI (converted)): 525 nM
GI50 [5]: 513 nM
CC50 [5, 21]: 6610 nM
TGI ([5]; read-out: pTGI (converted)): 2450 nM
RatioGI50 [6]: 0.9
GI50 [7]: 18.2 nM
LC50 [7]: 501 nM
TGI ([7]; read-out: pTGI (converted)): 49 nM
GI50 [8]: 83.2 nM
LC50 (50% net cell death) [8]: 7760 nM
TGI ([8]; read-out: pTGI (converted)): 2570 nM
GI50 [9]: 26.9 nM
CC50 [9, 21]: 4170 nM
TGI ([9]; read-out: pTGI (converted)): 1050 nM
GI50 [10]: 21.4 nM
LC50 [10]: 10000 nM
TGI ([10]; read-out: pTGI (converted)): 57.5 nM
GI50 [11]: 20 nM
GI50 [12]: 5130 nM
LC50 [12]: 74100 nM
TGI ([12]; read-out: pTGI (converted)): 30900 nM
GI50 [13]: 55 nM
LC50 (50% net cell kill) [13]: 6310 nM
TGI ([13]; read-out: pTGI (converted)): 2040 nM
GI50 [14]: 74.1 nM
LC50 [14]: 4370 nM
TGI ([14]; read-out: pTGI (converted)): 1910 nM
GI50 [15]: 26.3 nM
CC50 [15, 21]: 4170 nM
TGI ([15]; read-out: pTGI (converted)): 1410 nM
GI50 [16]: 38.9 nM
CC50 [16, 21]: > 100000 nM
TGI ([16]; read-out: pTGI (converted)): 4070 nM
GI50 [17]: 57.5 nM
LC50 [17]: > 100000 nM
TGI ([17]; read-out: pTGI (converted)): 2090 nM
GI50 [18]: 41.7 nM
CC50 [18, 21]: 4570 nM
TGI ([18]; read-out: pTGI (converted)): 1860 nM
GI50 [19]: 74.1 nM
CC50 [19, 21]: 8510 nM
TGI ([19]; read-out: pTGI (converted)): 2290 nM
GI50 [20]: 38.9 nM
LC50 (50% net cell kill) [20]: 8510 nM
TGI ([20]; read-out: pTGI (converted)): 1620 nM

From ChEMBL document CHEMBL1144782, “Isoindolo[2,1-a]quinoxaline derivatives, novel potent antitumor agents with dual inhibition of tubulin polymerization and topoisomerase I” (2008)
